# Source: ChEMBL document CHEMBL3580573, “Ibogan, tacaman, and cytotoxic bisindole alkaloids from tabernaemontana. Cononusine, an iboga alkaloid with unusual incorporation of a pyrrolidone moiety” (J Nat Prod, 2015)
# pIC50: −log10 of the molar value.
# Key:
# KB [1] = assay: Cytotoxicity against vincristine-sensitive human KB cells assessed as growth inhibition after 72 hrs by MTT assay; format: functional, cell-based
# KB [2] = assay: Cytotoxicity against vincristine-resistant human KB cells assessed as growth inhibition after 72 hrs by MTT assay; format: functional, cell-based
# KB [3] = assay: Cytotoxicity against vincristine-resistant human KB cells assessed as growth inhibition after 72 hrs by MTT assay in presence of vincristine; format: functional, cell-based
# HCT-116 [4] = assay: Cell cycle arrest in human HCT116 cells assessed as accumulation at pre-G1 phase at IC50 to 2 times IC50 after 48 hrs relative to control; format: functional
# Method in brief: (§1)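 Cells were exposed for 48 h, then analysed by flow-cytometric cell cycle profiling. Pre-G1 events were scored and compared with untreated control, with significance at p < 0.05.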
# MDA-MB-468 [5] = assay: Induction of apoptosis in human MDA-MB-468 cells assessed as late apoptotic cells at IC50 after 48 hrs by annexin V-FITC/propidium iodide staining-based flow cytometric analysis (reference value: 3.65%); format: functional
# MDA-MB-468 [6] = assay: Induction of apoptosis in human MDA-MB-468 cells assessed as early apoptotic cells at 2 times IC50 after 48 hrs by annexin V-FITC/propidium iodide staining-based flow cytometric analysis (reference value: 3.24%); format: functional
# HCT-116 [7] = assay: Induction of apoptosis in human HCT116 cells assessed as necrotic cells at 2 times IC50 after 48 hrs by annexin V-FITC/propidium iodide staining-based flow cytometric analysis (reference value: 1.84%); format: functional
# MDA-MB-468 [8] = assay: Induction of apoptosis in human MDA-MB-468 cells assessed as necrotic cells at 2 times IC50 after 48 hrs by annexin V-FITC/propidium iodide staining-based flow cytometric analysis (reference value: 0.25%); format: functional
# MDA-MB-468 [9] = assay: Induction of apoptosis in human MDA-MB-468 cells assessed as late apoptotic cells at 2 times IC50 after 48 hrs by annexin V-FITC/propidium iodide staining-based flow cytometric analysis (reference value: 3.65%); format: functional
# MDA-MB-468 [10] = assay: Induction of apoptosis in human MDA-MB-468 cells assessed as viable cells at IC50 after 48 hrs by annexin V-FITC/propidium iodide staining-based flow cytometric analysis (reference value: 92.9%); format: functional
# HT-29 = assay: Cytotoxicity against human HT-29 cells assessed as growth inhibition after 72 hrs by MTT assay; format: functional, cell-based; conditions: HT-29, 72 h
# HCT-116 [11] = assay: Induction of apoptosis in human HCT116 cells assessed as viable cells at IC50 after 48 hrs by annexin V-FITC/propidium iodide staining-based flow cytometric analysis (reference value: 94.4%); format: functional
# HCT-116 [12] = assay: Induction of apoptosis in human HCT116 cells assessed as viable cells at 2 times IC50 after 48 hrs by annexin V-FITC/propidium iodide staining-based flow cytometric analysis (reference value: 94.4%); format: functional
# A549 = assay: Cytotoxicity against human A549 cells assessed as growth inhibition after 72 hrs by MTT assay; format: functional, cell-based; conditions: A549, 72 h
# HCT-116 [13] = assay: Induction of apoptosis in human HCT116 cells assessed as late apoptotic cells at IC50 after 48 hrs by annexin V-FITC/propidium iodide staining-based flow cytometric analysis (reference value: 2.27%); format: functional
# HCT-116 [14] = assay: Induction of apoptosis in human HCT116 cells assessed as early apoptotic cells at 2 times IC50 after 48 hrs by annexin V-FITC/propidium iodide staining-based flow cytometric analysis (reference value: 1.45%); format: functional
# MDA-MB-468 [15] = assay: Cell cycle arrest in human MDA-MB-468 cells assessed as accumulation at pre-G1 phase at IC50 to 2 times IC50 after 48 hrs relative to control; format: functional; method in brief: as §1
# MDA-MB-468 [16] = assay: Cytotoxicity against human MDA-MB-468 cells assessed as growth inhibition after 72 hrs by MTT assay; format: functional, cell-based; conditions: MDA-MB-468, 72 h
# HCT-116 [17] = assay: Induction of apoptosis in human HCT116 cells assessed as early apoptotic cells at IC50 after 48 hrs by annexin V-FITC/propidium iodide staining-based flow cytometric analysis (reference value: 1.45%); format: functional
# MDA-MB-468 [18] = assay: Induction of apoptosis in human MDA-MB-468 cells assessed as necrotic cells at IC50 after 48 hrs by annexin V-FITC/propidium iodide staining-based flow cytometric analysis (reference value: 0.25%); format: functional
# HCT-116 [19] = assay: Cytotoxicity against human HCT116 cells assessed as growth inhibition after 72 hrs by MTT assay; format: functional, cell-based; conditions: HCT-116, 72 h
# MDA-MB-468 [20] = assay: Induction of apoptosis in human MDA-MB-468 cells assessed as viable cells at 2 times IC50 after 48 hrs by annexin V-FITC/propidium iodide staining-based flow cytometric analysis (reference value: 92.9%); format: functional
# MCF7 = assay: Cytotoxicity against human MCF7 cells assessed as growth inhibition after 72 hrs by MTT assay; format: functional, cell-based; conditions: MCF7, 72 h
# MDA-MB-468 [21] = assay: Induction of apoptosis in human MDA-MB-468 cells assessed as early apoptotic cells at IC50 after 48 hrs by annexin V-FITC/propidium iodide staining-based flow cytometric analysis (reference value: 3.24%); format: functional
# HCT-116 [22] = assay: Induction of apoptosis in human HCT116 cells assessed as necrotic cells at IC50 after 48 hrs by annexin V-FITC/propidium iodide staining-based flow cytometric analysis (reference value: 1.84%); format: functional
# HCT-116 [23] = assay: Induction of apoptosis in human HCT116 cells assessed as late apoptotic cells at 2 times IC50 after 48 hrs by annexin V-FITC/propidium iodide staining-based flow cytometric analysis (reference value: 2.27%); format: functional
compound,measurement,setting,value
CC[C@H]1C[C@H]2C[C@H]3c4[nH]c5cc(C6CCC(=O)N6)c(OC)cc5c4CCN(C2)[C@@H]13 (stereo partly specified),IC50,KB [1],> 25 µg/mL
same,IC50,KB [2],> 25 µg/mL
same,IC50,KB [3],> 25 µg/mL
CC[C@H]1C[C@H]2C[C@@H]3[C@H]1N(C2)C[C@@H](O)[C@@]31Nc2ccc(OC)cc2C1=O,IC50,KB [1],> 25 µg/mL
same,IC50,KB [2],> 25 µg/mL
same,pIC50,KB [3],4.27
C/C=C1/CN2[C@H]3C[C@H]1C1(C(=O)OC)C[C@]4(C[C@@H]21)c1ccccc1N(C)[C@H]34 (stereo partly specified),IC50,KB [1],> 25 µg/mL
same,IC50,KB [2],> 25 µg/mL
same,pIC50,KB [3],5.58
CC[C@]1(O)C[C@@H]2CC(=O)n3c4c(c5ccccc53)CCN(C1)[C@@H]42,IC50,KB [1],> 25 µg/mL
same,IC50,KB [2],> 25 µg/mL
same,IC50,KB [3],> 25 µg/mL
CC[C@H]1C[C@H]2C[C@H]3c4[nH]c5ccc(OC)cc5c4C(=O)CN(C2)[C@@H]13,IC50,KB [1],> 25 µg/mL
same,IC50,KB [2],> 25 µg/mL
same,IC50,KB [3],> 25 µg/mL
C/C=C1/C[N+]2(CCl)CC[C@]34C(=C(C=O)[C@H]1C[C@@H]32)Nc1ccccc14.[Cl-] (stereo partly specified),IC50,KB [1],> 25 µg/mL
same,IC50,KB [2],> 25 µg/mL
same,IC50,KB [3],> 25 µg/mL
C/C=C1/CN(C)[C@H]2Cc3c([nH]c4ccccc34)[C@@H](c3cc4[nH]c5c(c4cc3OC)CCN3C[C@H]4C[C@H](CC)[C@H]3[C@H]5C4)C[C@H]1[C@]2(CO)C(=O)OC,pIC50,KB [1],5.86
same,Activity,HCT-116 [4],80%
same,Activity,MDA-MB-468 [5],5.76%
same,Activity,MDA-MB-468 [6],21.4%
same,Activity,HCT-116 [7],14.5%
same,Activity,MDA-MB-468 [8],1.68%
same,Activity,MDA-MB-468 [9],13.8%
same,Activity,MDA-MB-468 [10],90.1%
same,pIC50,HT-29,5.59
same,Activity,HCT-116 [11],79.6%
same,Activity,HCT-116 [12],4.85%
same,pIC50,A549,5.51
same,Activity,HCT-116 [13],11.4%
same,Activity,HCT-116 [14],8.25%
same,Activity,MDA-MB-468 [15],35%
same,pIC50,MDA-MB-468 [16],5.56
same,Activity,HCT-116 [17],6.98%
same,Activity,MDA-MB-468 [18],0.18%
same,pIC50,KB [2],5.92
same,pIC50,KB [3],6.01
same,pIC50,HCT-116 [19],5.54
same,Activity,MDA-MB-468 [20],63.1%
same,pIC50,MCF7,5.38
same,Activity,MDA-MB-468 [21],3.95%
same,Activity,HCT-116 [22],3%
same,Activity,HCT-116 [23],72.4%
C/C=C1/CN[C@H]2Cc3c([nH]c4ccccc34)[C@@H](c3cc4[nH]c5c(c4cc3OC)CCN3C[C@H]4C[C@H](CC)[C@H]3[C@H]5C4)C[C@H]1[C@@H]2C(=O)OC,pIC50,KB [1],6.02
same,Activity,HCT-116 [4],80%
same,Activity,MDA-MB-468 [5],3.15%
same,Activity,MDA-MB-468 [6],42.5%
same,Activity,HCT-116 [7],46.4%
same,Activity,MDA-MB-468 [8],2.68%
same,Activity,MDA-MB-468 [9],32%
same,Activity,MDA-MB-468 [10],93%
same,pIC50,HT-29,5.80
same,Activity,HCT-116 [11],21.9%
same,Activity,HCT-116 [12],6.4%
same,pIC50,A549,5.55
same,Activity,HCT-116 [13],22%
same,Activity,HCT-116 [14],3.5%
same,Activity,MDA-MB-468 [15],35%
same,pIC50,MDA-MB-468 [16],6.15
same,Activity,HCT-116 [17],7.76%
same,Activity,MDA-MB-468 [18],0.17%
same,pIC50,KB [2],5.95
same,pIC50,KB [3],5.92
same,pIC50,HCT-116 [19],5.69
same,Activity,MDA-MB-468 [20],22.8%
same,pIC50,MCF7,5.49
same,Activity,MDA-MB-468 [21],3.7%
same,Activity,HCT-116 [22],48.4%
same,Activity,HCT-116 [23],43.7%
C/C=C1/CN(C)[C@H]2Cc3c([nH]c4ccccc34)[C@@H](c3cc4[nH]c5c(c4cc3OC)CCN3C[C@H]4C[C@H](CC)[C@H]3[C@H]5C4)C[C@H]1[C@@H]2C(=O)OC,pIC50,KB [1],5.82
same,pIC50,KB [2],6.01
same,pIC50,KB [3],6.10
C/C=C1/CN(C)[C@H]2Cc3c([nH]c4ccccc34)[C@@H](c3cc4c(cc3OC)C(=O)[C@@]3(CCN5C[C@H]6C[C@H](CC)[C@H]5[C@H]3C6)N4)C[C@H]1[C@@H]2C(=O)OC,pIC50,KB [1],5.97
same,pIC50,KB [2],5.97
same,pIC50,KB [3],5.92
